From the M2OR odorant receptor database

Experiments:
Settings in all cases: stereoisomer not certain
[1] = test system: T1, A0A140T8K0
T1 sequence (whole entry): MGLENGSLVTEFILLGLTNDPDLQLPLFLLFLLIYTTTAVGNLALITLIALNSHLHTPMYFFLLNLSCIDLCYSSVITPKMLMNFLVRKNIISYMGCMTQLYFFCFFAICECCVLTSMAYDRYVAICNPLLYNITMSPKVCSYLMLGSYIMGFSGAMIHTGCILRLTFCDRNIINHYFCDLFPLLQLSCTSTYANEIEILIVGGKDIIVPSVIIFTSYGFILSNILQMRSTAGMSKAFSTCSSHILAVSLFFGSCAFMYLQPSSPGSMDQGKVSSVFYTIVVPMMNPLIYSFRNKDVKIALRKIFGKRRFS
Method in brief: (§1)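 Assay methods differ from source to source, frequently being transient luciferase assays in mammalian cell lines. For each receptor–molecule pair, the label responsive (active) applies when the original authors judged the measured signal statistically different from baseline, and non-responsive (inactive) applies otherwise.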

[2] = test system: O10H2
O10H2, sequence (as listed by the source): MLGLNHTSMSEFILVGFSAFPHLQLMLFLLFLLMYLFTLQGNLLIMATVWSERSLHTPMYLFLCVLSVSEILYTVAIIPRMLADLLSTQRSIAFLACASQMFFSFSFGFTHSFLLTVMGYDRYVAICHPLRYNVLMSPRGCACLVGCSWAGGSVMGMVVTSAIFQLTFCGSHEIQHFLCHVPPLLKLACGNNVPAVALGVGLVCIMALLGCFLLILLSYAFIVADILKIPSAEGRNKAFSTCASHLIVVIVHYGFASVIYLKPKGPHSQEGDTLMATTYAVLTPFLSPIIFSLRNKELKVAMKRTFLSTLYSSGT
Method in brief: as §1

[3] = test system: T2, A0A140T8K4
T2 sequence (whole entry): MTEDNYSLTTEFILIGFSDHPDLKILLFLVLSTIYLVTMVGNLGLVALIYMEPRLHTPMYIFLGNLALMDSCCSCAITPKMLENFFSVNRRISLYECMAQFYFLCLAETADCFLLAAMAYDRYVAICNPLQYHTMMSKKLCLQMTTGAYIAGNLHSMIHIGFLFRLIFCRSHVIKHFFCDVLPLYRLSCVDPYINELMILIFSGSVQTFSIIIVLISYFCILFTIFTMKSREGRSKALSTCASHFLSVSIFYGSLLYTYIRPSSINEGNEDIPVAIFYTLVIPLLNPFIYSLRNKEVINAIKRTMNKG
Method in brief: as §1

[4] = test system: T3, A0A1L1SVG7
T3 sequence (whole entry): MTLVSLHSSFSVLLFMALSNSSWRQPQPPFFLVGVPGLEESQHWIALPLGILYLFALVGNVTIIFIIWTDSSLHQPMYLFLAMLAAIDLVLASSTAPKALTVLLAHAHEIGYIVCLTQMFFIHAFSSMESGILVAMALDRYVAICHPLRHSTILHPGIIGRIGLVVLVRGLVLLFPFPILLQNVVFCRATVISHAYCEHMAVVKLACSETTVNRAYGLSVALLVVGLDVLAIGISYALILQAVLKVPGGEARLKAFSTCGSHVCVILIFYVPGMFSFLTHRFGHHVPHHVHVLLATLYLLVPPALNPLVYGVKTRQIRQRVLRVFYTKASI
Method in brief: as §1

[5] = test system: O10A2 H43R H207R K258T
Method in brief: as §1

[6] = test system: O10A3 C8G
O10A3 C8G, sequence (as listed by the source): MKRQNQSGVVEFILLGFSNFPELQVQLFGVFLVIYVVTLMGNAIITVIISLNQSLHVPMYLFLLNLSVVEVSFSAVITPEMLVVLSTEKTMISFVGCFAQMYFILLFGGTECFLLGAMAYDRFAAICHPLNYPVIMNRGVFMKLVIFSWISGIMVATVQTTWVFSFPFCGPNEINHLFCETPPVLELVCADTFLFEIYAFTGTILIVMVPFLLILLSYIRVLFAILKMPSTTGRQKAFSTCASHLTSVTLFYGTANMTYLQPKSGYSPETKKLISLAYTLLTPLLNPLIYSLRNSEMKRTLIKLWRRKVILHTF
Method in brief: as §1

[7] = test system: O10A6
O10A6, sequence (as listed by the source): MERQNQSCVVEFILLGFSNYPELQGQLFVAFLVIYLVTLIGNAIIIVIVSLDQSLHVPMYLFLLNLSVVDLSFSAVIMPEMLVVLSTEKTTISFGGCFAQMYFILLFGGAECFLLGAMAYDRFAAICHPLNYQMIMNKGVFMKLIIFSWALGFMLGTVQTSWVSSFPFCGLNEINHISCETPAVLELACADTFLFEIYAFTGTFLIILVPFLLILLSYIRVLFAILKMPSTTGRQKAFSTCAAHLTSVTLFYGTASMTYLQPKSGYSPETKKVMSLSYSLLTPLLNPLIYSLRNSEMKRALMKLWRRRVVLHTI
Method in brief: as §1

[8] = test system: O10AD G65C
O10AD G65C, sequence (as listed by the source, stated change not applied): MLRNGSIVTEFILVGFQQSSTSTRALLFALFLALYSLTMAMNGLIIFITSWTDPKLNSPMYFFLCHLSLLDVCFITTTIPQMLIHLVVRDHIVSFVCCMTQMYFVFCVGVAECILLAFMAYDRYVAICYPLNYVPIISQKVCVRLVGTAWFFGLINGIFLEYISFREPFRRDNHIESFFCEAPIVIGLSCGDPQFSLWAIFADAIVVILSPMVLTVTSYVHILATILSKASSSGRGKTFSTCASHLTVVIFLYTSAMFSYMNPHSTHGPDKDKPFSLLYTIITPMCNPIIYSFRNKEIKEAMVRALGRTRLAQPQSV
Method in brief: as §1

[9] = test system: O10D3 V134A R197K
Method in brief: as §1

[10] = test system: O10G4 L24P V195E
Method in brief: as §1

[11] = test system: O10G7 A18V P19Q G20A
Method in brief: as §1

[12] = test system: O10G7 I28V
O10G7 I28V, sequence (as listed by the source, stated change not applied): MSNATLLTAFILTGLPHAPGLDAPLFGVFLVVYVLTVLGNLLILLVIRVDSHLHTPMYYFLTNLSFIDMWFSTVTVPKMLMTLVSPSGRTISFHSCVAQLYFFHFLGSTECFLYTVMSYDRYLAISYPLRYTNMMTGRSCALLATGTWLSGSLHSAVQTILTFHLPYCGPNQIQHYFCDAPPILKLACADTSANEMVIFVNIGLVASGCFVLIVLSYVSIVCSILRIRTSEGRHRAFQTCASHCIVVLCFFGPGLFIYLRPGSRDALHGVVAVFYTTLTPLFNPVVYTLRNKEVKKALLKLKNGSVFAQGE
Method in brief: as §1

[13] = test system: O10H3 R54H
O10H3 R54H, sequence (as listed by the source, stated change not applied): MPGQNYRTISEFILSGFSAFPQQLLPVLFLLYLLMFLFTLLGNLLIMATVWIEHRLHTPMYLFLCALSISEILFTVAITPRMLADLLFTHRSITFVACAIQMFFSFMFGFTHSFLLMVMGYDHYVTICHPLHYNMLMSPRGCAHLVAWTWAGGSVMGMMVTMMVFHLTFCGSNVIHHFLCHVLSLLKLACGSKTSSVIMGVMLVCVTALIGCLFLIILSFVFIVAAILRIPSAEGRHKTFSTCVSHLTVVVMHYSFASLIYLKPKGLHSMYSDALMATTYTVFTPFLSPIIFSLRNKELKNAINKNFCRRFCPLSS
Method in brief: as §1

[14] = test system: O10H4 I50V
O10H4 I50V, sequence (as listed by the source, stated change not applied): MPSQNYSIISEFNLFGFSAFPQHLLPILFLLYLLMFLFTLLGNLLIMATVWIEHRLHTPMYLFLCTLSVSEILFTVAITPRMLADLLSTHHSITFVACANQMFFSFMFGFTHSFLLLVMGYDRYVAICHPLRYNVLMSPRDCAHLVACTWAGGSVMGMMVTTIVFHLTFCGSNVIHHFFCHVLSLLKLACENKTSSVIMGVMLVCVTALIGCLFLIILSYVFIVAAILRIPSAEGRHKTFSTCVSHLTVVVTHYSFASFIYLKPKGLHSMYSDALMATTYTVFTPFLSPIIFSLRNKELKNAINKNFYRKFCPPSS
Method in brief: as §1

[15] = test system: O10H5 S268Y
O10H5 S268Y, sequence (as listed by the source, stated change not applied): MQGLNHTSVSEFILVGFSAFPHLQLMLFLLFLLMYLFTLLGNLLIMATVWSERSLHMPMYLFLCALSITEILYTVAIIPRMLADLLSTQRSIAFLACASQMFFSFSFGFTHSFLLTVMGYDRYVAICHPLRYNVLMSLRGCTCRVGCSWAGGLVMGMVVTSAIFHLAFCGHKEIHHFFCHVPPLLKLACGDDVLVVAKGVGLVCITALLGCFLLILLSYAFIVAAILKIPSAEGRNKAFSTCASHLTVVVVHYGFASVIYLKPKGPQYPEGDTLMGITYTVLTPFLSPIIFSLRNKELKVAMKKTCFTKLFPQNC
Method in brief: as §1

[16] = test system: O10J1 M62I I103M
Method in brief: as §1

[17] = test system: O10J1 M62I
O10J1 M62I, sequence (as listed by the source, stated change not applied): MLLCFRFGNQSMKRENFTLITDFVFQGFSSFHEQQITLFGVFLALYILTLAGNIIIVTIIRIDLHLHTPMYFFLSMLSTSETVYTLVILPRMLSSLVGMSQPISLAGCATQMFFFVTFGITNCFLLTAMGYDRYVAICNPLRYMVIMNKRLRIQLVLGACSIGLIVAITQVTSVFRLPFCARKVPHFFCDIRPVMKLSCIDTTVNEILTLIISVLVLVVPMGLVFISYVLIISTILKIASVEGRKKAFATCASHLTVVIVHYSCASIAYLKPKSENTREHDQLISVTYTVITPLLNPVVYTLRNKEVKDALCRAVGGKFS
Method in brief: as §1

[18] = test system: O10J3 Q235R E319G
Method in brief: as §1

[19] = test system: O10P1 R195K
O10P1 R195K, sequence (as listed by the source, stated change not applied): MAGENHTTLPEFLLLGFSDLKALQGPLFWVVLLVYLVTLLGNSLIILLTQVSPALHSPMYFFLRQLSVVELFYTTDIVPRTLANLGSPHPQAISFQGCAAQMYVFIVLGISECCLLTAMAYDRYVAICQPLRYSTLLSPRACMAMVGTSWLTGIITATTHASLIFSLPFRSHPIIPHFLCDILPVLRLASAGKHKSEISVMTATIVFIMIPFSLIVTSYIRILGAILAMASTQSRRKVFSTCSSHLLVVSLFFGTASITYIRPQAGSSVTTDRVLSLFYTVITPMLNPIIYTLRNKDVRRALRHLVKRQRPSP
Method in brief: as §1

[20] = test system: O10Q1 E12D
O10Q1 E12D, sequence (as listed by the source, stated change not applied): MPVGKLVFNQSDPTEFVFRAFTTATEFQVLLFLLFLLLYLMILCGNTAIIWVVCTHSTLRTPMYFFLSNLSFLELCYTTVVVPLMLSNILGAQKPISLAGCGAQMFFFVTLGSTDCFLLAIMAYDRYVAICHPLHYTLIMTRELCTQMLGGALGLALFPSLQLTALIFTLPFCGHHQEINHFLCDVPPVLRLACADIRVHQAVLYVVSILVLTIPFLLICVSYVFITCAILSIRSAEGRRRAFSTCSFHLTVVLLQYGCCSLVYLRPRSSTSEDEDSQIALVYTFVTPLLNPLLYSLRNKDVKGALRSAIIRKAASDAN
Method in brief: as §1

OCc1ccc2c(c1)OCO2
odorant receptor agonist call [1]: inactive

COc1ccc(C=O)cc1
odorant receptor agonist call [1]: inactive

O=Cc1ccc2c(c1)OCO2
odorant receptor agonist call [1]: inactive

Oc1ccccc1Br
odorant receptor agonist call [1]: inactive

CC(C=O)Cc1ccc2c(c1)OCO2 (stereo not given)
odorant receptor agonist call [1]: inactive

O=CC=Cc1ccccc1
odorant receptor agonist call [1]: inactive | odorant receptor agonist call [2]: active

CCCCC(Br)C(=O)O (stereo not given)
odorant receptor agonist call [1]: inactive

C=CCc1ccccc1
odorant receptor agonist call [3]: inactive | odorant receptor agonist call [4]: inactive

Cc1ccc(OC(=O)Cc2ccccc2)cc1
odorant receptor agonist call [1]: inactive

O=c1cc(O)c2ccccc2o1
odorant receptor agonist call [1]: inactive | odorant receptor agonist call [3]: inactive | odorant receptor agonist call [4]: inactive

C=CCOC(=O)Cc1ccccc1
odorant receptor agonist call [1]: inactive | odorant receptor agonist call [3]: inactive | odorant receptor agonist call [4]: inactive | odorant receptor agonist call [5]: inactive | odorant receptor agonist call [6]: inactive | odorant receptor agonist call [7]: inactive | odorant receptor agonist call [8]: inactive | odorant receptor agonist call [9]: inactive | odorant receptor agonist call [10]: inactive | odorant receptor agonist call [11]: inactive | odorant receptor agonist call [12]: inactive | odorant receptor agonist call [2]: inactive | odorant receptor agonist call [13]: inactive | odorant receptor agonist call [14]: inactive | odorant receptor agonist call [15]: inactive | odorant receptor agonist call [16]: inactive | odorant receptor agonist call [17]: inactive | odorant receptor agonist call [18]: inactive | odorant receptor agonist call [19]: inactive | odorant receptor agonist call [20]: inactive

CCCCCCC(Br)C(=O)O (stereo not given)
odorant receptor agonist call [1]: inactive

C=C(C)C1CC=C(C=O)CC1 (stereo not given)
odorant receptor agonist call [1]: inactive

CCC1CCC(=O)O1 (stereo not given)
odorant receptor agonist call [3]: inactive | odorant receptor agonist call [4]: inactive

O=Cc1ccccc1
odorant receptor agonist call [1]: inactive

CSSC
odorant receptor agonist call [1]: inactive
